pIC50: −log10 of the molar value. *1 amine or outer side, *2 acyl side, *3 side chain or, on linkers, in order; H or OH if unused. Where a SMILES comes first, the peptide text is derived from it. Bridges are numbered along the chain shown (N, C = ends). [ ]: non-standard residue; d: D form. Pro(trans-4-NH2) = O=C([C@@H]1C[C@@H](N[*:3])CN1[*:1])[*:2]
What was measured:
[1] = target: T1, Integrin alpha-V/beta-3 (Homo sapiens, UniProt P05106+P06756); assay: Displacement of [125I]echistatin from human integrin alpha-V-beta-3 receptor low affinity state by solid phase assay; assay type: protein-complex assay
Target sequence in this assay (P05106 27-788 limits assumed): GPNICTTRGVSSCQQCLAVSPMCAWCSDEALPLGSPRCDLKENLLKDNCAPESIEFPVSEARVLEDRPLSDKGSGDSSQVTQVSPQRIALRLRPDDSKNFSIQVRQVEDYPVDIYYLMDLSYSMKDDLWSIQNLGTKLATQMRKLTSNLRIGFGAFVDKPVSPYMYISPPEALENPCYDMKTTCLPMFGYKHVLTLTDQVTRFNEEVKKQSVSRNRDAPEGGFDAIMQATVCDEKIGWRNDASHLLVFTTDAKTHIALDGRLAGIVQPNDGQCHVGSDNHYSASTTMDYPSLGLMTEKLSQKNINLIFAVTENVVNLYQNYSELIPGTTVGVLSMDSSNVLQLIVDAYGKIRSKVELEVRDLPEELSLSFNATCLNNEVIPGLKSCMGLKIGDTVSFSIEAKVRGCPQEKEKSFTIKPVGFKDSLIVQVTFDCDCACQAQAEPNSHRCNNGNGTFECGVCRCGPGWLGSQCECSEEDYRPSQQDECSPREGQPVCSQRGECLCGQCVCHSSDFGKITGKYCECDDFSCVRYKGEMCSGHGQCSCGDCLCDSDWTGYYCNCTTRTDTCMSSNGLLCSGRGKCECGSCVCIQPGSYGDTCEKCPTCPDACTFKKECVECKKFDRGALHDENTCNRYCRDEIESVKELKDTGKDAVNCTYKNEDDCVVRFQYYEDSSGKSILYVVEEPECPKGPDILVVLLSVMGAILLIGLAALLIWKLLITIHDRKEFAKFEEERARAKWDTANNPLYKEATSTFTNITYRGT
Target sequence in this assay (P06756 31-889 limits assumed): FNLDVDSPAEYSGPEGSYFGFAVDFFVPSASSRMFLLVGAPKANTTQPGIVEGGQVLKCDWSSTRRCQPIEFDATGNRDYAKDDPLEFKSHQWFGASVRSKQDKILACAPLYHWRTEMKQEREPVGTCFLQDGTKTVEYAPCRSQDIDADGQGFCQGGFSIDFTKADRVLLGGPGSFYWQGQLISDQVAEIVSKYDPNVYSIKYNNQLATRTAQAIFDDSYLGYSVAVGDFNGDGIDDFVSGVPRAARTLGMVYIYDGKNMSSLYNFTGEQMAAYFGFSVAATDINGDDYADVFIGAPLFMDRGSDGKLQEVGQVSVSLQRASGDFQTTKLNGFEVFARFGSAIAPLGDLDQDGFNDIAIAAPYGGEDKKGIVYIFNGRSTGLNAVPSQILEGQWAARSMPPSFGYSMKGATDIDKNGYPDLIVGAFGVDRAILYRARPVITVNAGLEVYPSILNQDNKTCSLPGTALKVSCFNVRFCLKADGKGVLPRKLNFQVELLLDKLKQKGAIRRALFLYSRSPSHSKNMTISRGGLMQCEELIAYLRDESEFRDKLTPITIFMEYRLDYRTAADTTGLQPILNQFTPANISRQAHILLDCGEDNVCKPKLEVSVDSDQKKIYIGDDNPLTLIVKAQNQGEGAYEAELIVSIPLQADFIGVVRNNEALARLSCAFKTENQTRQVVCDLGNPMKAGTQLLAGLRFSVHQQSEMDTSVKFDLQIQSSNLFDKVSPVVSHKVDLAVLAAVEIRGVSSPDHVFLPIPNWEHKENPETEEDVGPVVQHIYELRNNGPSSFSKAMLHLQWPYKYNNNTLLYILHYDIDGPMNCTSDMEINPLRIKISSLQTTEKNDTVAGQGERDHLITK
Target sequence in this assay (P06756 891-1048 limits assumed): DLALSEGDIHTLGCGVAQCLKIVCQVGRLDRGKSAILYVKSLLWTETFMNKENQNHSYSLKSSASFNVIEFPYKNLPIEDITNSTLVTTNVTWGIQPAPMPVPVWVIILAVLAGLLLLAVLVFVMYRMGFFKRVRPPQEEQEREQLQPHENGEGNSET

[2] = target: T1, Integrin alpha-V/beta-3; assay: Displacement of [125I]echistatin from human integrin alpha-V-beta-3 receptor by solid phase assay; assay type: protein-complex assay
How it was run: (§1)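 Competitive binding to purified human integrin protein (αVβ3 or αVβ5) measured as inhibition of [¹²⁵I]-echistatin specific binding over a range of inhibitor concentrations. Each point is the mean ± SEM of triplicate determinations, and IC50 is read from the inhibition curves.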
Target sequence in this assay (P05106 27-788 limits assumed): as the sequence (P05106 27-788 limits assumed) above
Target sequence in this assay (P06756 31-889 limits assumed): as the sequence (P06756 31-889 limits assumed) above
Target sequence in this assay (P06756 891-1048 limits assumed): as the sequence (P06756 891-1048 limits assumed) above

[3] = target: T1, Integrin alpha-V/beta-3; assay: Displacement of [125I]echistatin from human integrin alpha-V-beta-3 receptor low affinity state by solid phase assay relative to control; assay type: protein-complex assay; design: concentration or dose not given beside the values; conditions: concentration not given here
How it was run: (§2)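 Competition for [125I]-echistatin specific binding to purified human αvβ3 or αvβ5 integrin protein. Inhibition was plotted against test compound concentration. Each point is the mean ± SEM of triplicate determinations.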

[4] = target: T1, Integrin alpha-V/beta-3; assay: Displacement of [125I]echistatin from human integrin alpha-V-beta-3 receptor high affinity state by solid phase assay relative to control; assay type: protein-complex assay; design: concentration or dose not given beside the values; conditions: concentration not given here; how it was run: as §2
[5] = target: T2, Integrin alpha-V/beta-5 (Homo sapiens, UniProt P06756+P18084); assay: Displacement of [125I]echistatin from human integrin alpha-V-beta-5 receptor low affinity state by solid phase assay relative to control; assay type: protein-complex assay; conditions: concentration not given here
[6] = target: T2, Integrin alpha-V/beta-5; assay: Displacement of [125I]echistatin from human integrin alpha-V-beta-5 receptor high affinity state by solid phase assay relative to control; assay type: protein-complex assay; conditions: concentration not given here
[7] = target: T2, Integrin alpha-V/beta-5; assay: Displacement of [125I]echistatin from human integrin alpha-V-beta-5 receptor by solid phase assay; assay type: protein-complex assay; how it was run: as §1
Target sequence in this assay (P06756 31-889 limits assumed): as the sequence (P06756 31-889 limits assumed) above
Target sequence in this assay (P06756 891-1048 limits assumed): as the sequence (P06756 891-1048 limits assumed) above
Target sequence in this assay (P18084 24-799 limits assumed): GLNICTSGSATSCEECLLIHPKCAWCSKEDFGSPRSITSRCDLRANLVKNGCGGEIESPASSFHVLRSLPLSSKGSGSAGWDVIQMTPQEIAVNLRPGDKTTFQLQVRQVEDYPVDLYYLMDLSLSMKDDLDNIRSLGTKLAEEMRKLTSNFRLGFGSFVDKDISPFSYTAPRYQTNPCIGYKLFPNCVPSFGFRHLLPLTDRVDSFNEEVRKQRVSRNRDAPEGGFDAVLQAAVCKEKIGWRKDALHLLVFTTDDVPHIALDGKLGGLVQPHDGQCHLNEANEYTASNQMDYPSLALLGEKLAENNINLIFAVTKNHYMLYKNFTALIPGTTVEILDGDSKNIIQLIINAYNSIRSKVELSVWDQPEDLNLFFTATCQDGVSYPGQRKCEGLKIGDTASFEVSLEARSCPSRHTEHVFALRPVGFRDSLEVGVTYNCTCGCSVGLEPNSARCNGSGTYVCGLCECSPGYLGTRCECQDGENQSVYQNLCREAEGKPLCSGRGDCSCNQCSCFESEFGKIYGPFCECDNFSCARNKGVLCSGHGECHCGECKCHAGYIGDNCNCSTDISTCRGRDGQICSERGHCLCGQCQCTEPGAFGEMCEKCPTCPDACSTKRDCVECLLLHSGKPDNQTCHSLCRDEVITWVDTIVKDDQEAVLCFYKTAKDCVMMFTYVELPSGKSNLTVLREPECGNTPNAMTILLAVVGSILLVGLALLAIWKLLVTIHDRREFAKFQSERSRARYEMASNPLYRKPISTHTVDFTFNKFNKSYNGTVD

[8] = target: T3, Integrin alpha-5/beta-1 (Homo sapiens, UniProt P05556+P08648); assay: Inhibition of human integrin alpha5beta1 receptor mediated K562 cell adhesion to vitronectin; assay type: cell-based
[9] = target: T3, Integrin alpha-5/beta-1; assay: Inhibition of human integrin alpha-5-beta-1 receptor mediated WM115 cell adhesion to vitronectin; assay type: cell-based, WM-115
[10] = target: T1, Integrin alpha-V/beta-3; assay: Inhibition of human integrin alpha-v-beta-3 receptor mediated WM115 cell adhesion to vitronectin; assay type: cell-based, WM-115
Target sequence in this assay (P05106 27-788 limits assumed): as the sequence (P05106 27-788 limits assumed) above
Target sequence in this assay (P06756 31-889 limits assumed): as the sequence (P06756 31-889 limits assumed) above
Target sequence in this assay (P06756 891-1048 limits assumed): as the sequence (P06756 891-1048 limits assumed) above

[11] = target: T1, Integrin alpha-V/beta-3; assay: Inhibition of human integrin alpha-V-beta-3 receptor mediated K562 cell adhesion to vitronectin; assay type: cell-based
Target sequence in this assay (P05106 27-788 limits assumed): as the sequence (P05106 27-788 limits assumed) above
Target sequence in this assay (P06756 31-889 limits assumed): as the sequence (P06756 31-889 limits assumed) above
Target sequence in this assay (P06756 891-1048 limits assumed): as the sequence (P06756 891-1048 limits assumed) above

[12] = target: T2, Integrin alpha-V/beta-5; assay: Displacement of [125I]echistatin from human integrin alpha-V-beta-5 receptor low affinity state by solid phase assay; assay type: protein-complex assay
Target sequence in this assay (P06756 31-889 limits assumed): as the sequence (P06756 31-889 limits assumed) above
Target sequence in this assay (P06756 891-1048 limits assumed): as the sequence (P06756 891-1048 limits assumed) above
Target sequence in this assay (P18084 24-799 limits assumed): as the sequence (P18084 24-799 limits assumed) above

SMILES	pIC50 [2]	pIC50 [1]	inhibition [3] [%]	inhibition [4] [%]	also measured
NC(N)=NCCC[C@@H]1NC(=O)[C@@H]2C[C@@H](CN2C(=O)c2ccccc2)NC(=O)[C@H](CC(=O)O)NC(=O)CNC1=O	8.29	6.22	–	–	–
NC(N)=NCCC[C@@H]1NC(=O)[C@@H]2C[C@H](CN2C(=O)c2ccccc2)NC(=O)[C@H](CC(=O)O)NC(=O)CNC1=O	6.76	6.49	–	–	–
N=C(N)NCCC[C@@H]1NC(=O)[C@@H]2C[C@H](CN2C(=O)c2ccccc2)NC(=O)[C@H](CC(=O)O)NC(=O)CNC1=O	–	–	68.4	31.6	–
CCCCCCCN1C[C@@H]2C[C@H]1C(=O)N[C@@H](CCCNC(=N)N)C(=O)NCC(=O)N[C@@H](CC(=O)O)C(=O)N2	–	–	46.3	53.7	inhibition [5]: 71%; inhibition [6]: 29%
N=C(N)NCCC[C@@H]1NC(=O)[C@@H]2C[C@H](CN2)NC(=O)[C@H](CC(=O)O)NC(=O)CNC1=O (H-[Pro(trans-4-NH2)]RGD; lactam 1-C)	–	–	15.5	84.5	–
COC(=O)[C@H]1[C@@H]2NC(=O)[C@H](CC(=O)O)NC(=O)CNC(=O)[C@H](CCCNC(=N)N)NC(=O)[C@H](C(C)C)NC(=O)[C@@H]21	–	–	–	–	pIC50 [8]: 5.82; pIC50 [9]: 5.82; pIC50 [10]: 7.70; pIC50 [11]: 7.70
CCC(=O)N1C[C@@H]2C[C@H]1C(=O)N[C@@H](CCCNC(=N)N)C(=O)NCC(=O)N[C@@H](CC(=O)O)C(=O)N2	–	–	57.9	42.1	–
N=C(N)NCCC[C@@H]1NC(=O)[C@@H]2C[C@@H](CN2C(=O)c2ccccc2)NC(=O)[C@H](CC(=O)O)NC(=O)CNC1=O	–	–	42.2	57.8	–

Now from value to compound, other results behind:

pIC50 [2]	SMILES	pIC50 [1]	inhibition [3] [%]	inhibition [4] [%]	also measured
8.25	CCC(=O)N1C[C@@H]2C[C@H]1C(=O)N[C@@H](CCCN=C(N)N)C(=O)NCC(=O)N[C@@H](CC(=O)O)C(=O)N2	6.60	–	–	–
9.59	N=C(N)NCCC[C@@H]1NC(=O)[C@@H]2CC[C@H](C2)NC(=O)[C@H](CC(=O)O)NC(=O)CNC1=O	–	–	–	pIC50 [7]: 8.95
8.25	NC(N)=NCCC[C@@H]1NC(=O)CNC(=O)[C@@H](CC(=O)O)N[C@H]2CCC[C@H]3CC[C@H](C1=O)N3C2=O	–	–	–	pIC50 [7]: 9.05
8.55	CCCCCCCN1C[C@@H]2C[C@H]1C(=O)N[C@@H](CCCN=C(N)N)C(=O)NCC(=O)N[C@@H](CC(=O)O)C(=O)N2	6.75	–	–	pIC50 [7]: 7.44; pIC50 [12]: 7.21
